Screening results: PubChem BioAssay, several laboratories
SENP8 block-1 – SENP8 protease inhibition; Q96LD8; purified SENP8, Z-RLRGG-aminoluciferin cleavage, luminescence; inhibition, % at 10 µM; 1.2% of 330,000 active; AID 2540; in the data active means inhibition above about 50%
Target sequence (Q96LD8 whole entry, looked up): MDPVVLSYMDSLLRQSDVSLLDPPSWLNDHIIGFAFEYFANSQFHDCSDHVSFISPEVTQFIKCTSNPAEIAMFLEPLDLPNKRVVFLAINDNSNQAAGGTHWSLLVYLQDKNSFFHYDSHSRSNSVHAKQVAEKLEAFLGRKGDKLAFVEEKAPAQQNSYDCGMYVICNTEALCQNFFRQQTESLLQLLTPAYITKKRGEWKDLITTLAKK
UCH37 inh – human UCH37 deubiquitinating enzyme inhibition; Q9Y5K5; purified proteasome/UCH37, Ub-AMC cleavage fluorescence; inhibition, % (no concentration beside the values); 0.33% of 330,000 active;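 active means mean inhibition over replicate wells above about 20%, limit read from the data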;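 further: 0% = compound-free wells with enzyme and 100% = wells lacking proteasome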
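Material: human UCH37 enzyme supplied as purified proteasome complex. Measure: % inhibition of Ub-AMC cleavage fluorescence. Medium: pH 7.4 Tris-HCl (50 mM) with ovalbumin, ATP-MgCl2, DTT. Times: 30 min preincubation with enzyme, 25 min cleavage at room temperature. Detection: AMC fluorescence intensity at 355/460 nm.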
SENP8 block-2 – SENP8 (human) protease inhibition. recombinant SENP8, Nedd8 substrate fluorescence. inhibition, % at 20 µM. 0.64% of 360,000 active. AID 602440. Q96LD8; in the data active means inhibition mostly above about 40%, no sharp cut-off; inactive means mostly below about 27%
SENP6 inh – inhibitors of human SENP6 protease; Recombinant SENP6 catalytic domain, aminoluciferin luminescence; inhibition, % at 10 µM; 1.8% of 330,000 active;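 active means inhibition above about 50% at the single tested dose, limit read from the data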;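 further: plate controls were DMSO wells with enzyme for no effect and DMSO wells lacking enzyme for full effect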
Target sequence (Q9GZR1 628-1112 limits assumed): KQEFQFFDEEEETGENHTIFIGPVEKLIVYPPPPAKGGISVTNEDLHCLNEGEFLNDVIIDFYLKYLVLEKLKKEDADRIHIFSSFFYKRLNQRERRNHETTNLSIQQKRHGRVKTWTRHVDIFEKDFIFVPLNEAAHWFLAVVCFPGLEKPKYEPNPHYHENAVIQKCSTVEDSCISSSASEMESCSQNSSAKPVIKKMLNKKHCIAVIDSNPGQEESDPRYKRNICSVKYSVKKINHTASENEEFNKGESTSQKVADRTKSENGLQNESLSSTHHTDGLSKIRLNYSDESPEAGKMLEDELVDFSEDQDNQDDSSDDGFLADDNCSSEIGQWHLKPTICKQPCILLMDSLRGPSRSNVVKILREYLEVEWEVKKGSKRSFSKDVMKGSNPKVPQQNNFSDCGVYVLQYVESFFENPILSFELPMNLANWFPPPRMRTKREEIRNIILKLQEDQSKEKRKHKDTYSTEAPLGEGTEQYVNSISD
SENP1 FRET inh – SENP1 (human) catalytic domain inhibition. Q9P0U3. recombinant SENP1 catalytic domain, CyPet-SUMO1-YPet FRET cleavage. inhibition, % at 10 µM. 0.21% of 360,000 active. AID 624204;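 active means inhibition at least 30% at 10 µM, raw YFP signal under a set limit, fluorescence ratio 0.5 to 1.5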;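 further: 0% = enzyme with DMSO and 100% = no enzyme wells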
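system = hSENP1 catalytic domain, recombinant | reagent = SFCypet-SUMO1-SFYpet substrate at 25 nM | doses = one dose per compound, 10 µM, 0.5% DMSO | incubation = enzyme reaction for 50 min at room temperature, dark | measured by = FRET, CFP and YFP emission | controls = no-enzyme low, enzyme-DMSO high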
SENP7 inh – SENP7 protease inhibition; Q9BQF6; recombinant SENP7, Z-RLRGG-aminoluciferin luminescence, 40 min; inhibition, % at 5 µM; AID 434973; 1.5% of 330,000 active;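 active means inhibition above about 50% at the single test dose, limit read from the data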;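 further: plate controls were DMSO with enzyme for no effect and no enzyme buffer wells for full effect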
An asterisk follows results filed as active; i = inactive; · = no result shown. Only some compounds are listed: those with a hit (about 2.6% of all), similar ones and a draw of the others.

SMILES | SENP8 block-1 | UCH37 inh | SENP8 block-2 | SENP6 inh | SENP1 FRET inh | SENP7 inh
COc1cc(C=NN2C(C)CCCC2C)cc(Br)c1O (centres undefined) | · | 8 | · | · | · | ·
COc1ccccc1NC(=O)Nc1ccc(C(=O)N2CCCCC2)cc1 | 91* | 2 | 11 | 96* | 0 | 97*
CSc1ccc(NC(=O)Nc2ccccc2C(N)=O)cc1 | 92* | -9 | -72 | 97* | 2 | 95*
O=C(O)c1cccc(N2C(=O)/C(=C/c3ccc([N+](=O)[O-])cc3)C=C2c2ccccc2)c1 | 1 | 6 | 30 | 20 | 32* | -3
O=[N+]([O-])c1cccc(N/N=C/c2cccc(O)c2O)c1 | 2 | · | 58* | -22 | 2 | -17
CC(=O)N(C1=C(N2CCOCC2)C(=O)c2ccccc2C1=O)c1ccc(C(=O)O)cc1 | 19 | 24* | 18 | 18 | 0 | 34
Cc1cccc(C(=O)O/N=C2\CCSc3ccc(C)cc32)c1 | 0 | · | -37 | 13 | -3 | 1
CCCCSc1ncc(C(=O)OCC)c(N)n1 | -4 | 3 | 12 | 24 | 0 | 22
CCOC(=O)C(C(=O)OCC)C(C)(C)C(C)=NNc1ccc([N+](=O)[O-])cc1[N+](=O)[O-] | · | 3 | · | · | · | ·
CCc1ccc(/C=C/C(=O)c2ccc(N3CCOCC3)cc2)cc1 | -15 | 1 | -20 | -11 | 4 | -1
O=C(/C=C\Nc1ccc2c(c1)OCO2)c1ccc(Cl)s1 | 18 | 7 | 19 | 13 | 0 | 71*
O=C(c1ccccc1F)N1CCc2ccccc21 | 2 | -1 | 10 | 6 | 0 | 3
O=C1C2C3C=CC(C3)C2C(=O)N1c1ccc2ccccc2n1 (centres undefined) | 2 | 32* | 16 | -6 | 1 | -8
Nc1ccc(-c2nc3ncccc3o2)c(O)c1 | -5 | i | -285 | 5 | -30 | -4
CNS(=O)(=O)c1cccc(C(=O)OCc2csc(-c3ccccc3)n2)c1 | -14 | 0 | -2 | -15 | 0 | 2
CCC1CCCC1=NNC(=O)c1cc(C)[nH]n1 (centres undefined) | · | 1 | · | · | · | ·
O=C(Nc1ccc(NC(=O)c2ccco2)nc1)c1cccc(F)c1 | 3 | -7 | 6 | 4 | 0 | 7
Cc1ccc(NCc2ccccc2OCc2ccccc2F)cc1 | 8 | 2 | 10 | 23 | 1 | 9
Oc1ccc(C=Nc2ccc3ncccc3c2)c(O)c1 | 89* | · | · | 84* | · | 25
COc1cccc(-c2cc(C(=O)Nc3cc(OC)c(OC)c(OC)c3)no2)c1 | -5 | 1 | 17 | -21 | 3 | -8
CCC(C)[C@H](NC(=O)NCCC1=CCCCC1)C(=O)OC (some centres undefined) | -5 | 25* | 15 | -24 | 2 | -8
C=CCn1c(C)cc(C2=NNC(=NC(C)(C)C)SC2)c1C | 51* | · | -4 | 83* | -4 | 9
Cc1nc2cc(NC(=O)c3ccc([N+](=O)[O-])s3)ccc2s1 | -7 | 0 | 25 | 2 | 17 | 39
Cc1ccc(Oc2ccccc2/C=C2\SC(=O)N(C)C2=O)cc1 | -13 | 0 | -36 | -12 | 2 | -12
CCN(CC)c1nc(N)c2c(N)n(-c3ccccc3C)c(=S)c(C#N)c2c1C#N | 11 | 21* | -20 | 3 | -17 | 3
SMILES | SENP8 block-1 | UCH37 inh | SENP8 block-2 | SENP6 inh | SENP1 FRET inh | SENP7 inh
COc1cccc2sc3cc(NCc4ccc(C)o4)ccc3c(=O)c12 | 42 | · | -466 | 30 | -66 | 58*
Cc1nn(C)cc1C=NNC(=S)Nc1ccccc1 | · | 2 | · | · | · | ·
O=C(NN=Cc1cc2c3c(c1O)CCCN3CCC2)c1ccccc1O | · | 0 | · | · | · | ·
CN(C)c1ccc(NC(=O)Nc2ccc3snnc3c2)cc1 | 23 | -3 | 28 | 70* | 4 | 62*
Cc1ccc(-c2noc(-c3c(C)noc3C)n2)cc1 | 1 | 2 | 18 | 1 | 0 | 32
N#C/C(N=Nc1ccccc1O)=N\Nc1ccccc1O | 74* | 0 | 58* | 85* | 33* | -13
FC(F)Oc1ccc(C=NNC(=S)Nc2cc(C(F)(F)F)ccc2Cl)cc1 | · | 1 | · | · | · | ·
CCc1ccc(N=Nc2ccc(O)c3[nH]cnc23)cc1 | 28 | · | 33 | 25 | 76* | 31
Nc1[nH]ncc1N=Nc1ccc(Cl)cc1 | -20 | 9 | 48* | -43 | 0 | -2
NC(CCN1CCOCC1)=NO | · | 2 | · | · | · | ·
O=C(Nc1ccccc1)Nc1ccc(-n2ccc(C(F)(F)F)n2)cc1 | 57* | 2 | 8 | 71* | 0 | 58*
O=C(CN1C(=O)/C(=C/c2ccco2)SC1=S)NC1CCS(=O)(=O)C1 (centres undefined) | -4 | 10 | 41* | 7 | 7 | -2
CCn1cc(/C=C/c2cc[n+](C)cc2)c2ccccc21 | · | 20* | 9 | · | -26 | ·
Cc1ccc(OC(C)C(=O)Nc2ncc(Cl)cc2Cl)c([N+](=O)[O-])n1 (centres undefined) | -7 | -26 | -165 | -11 | -10 | -7
CC(=O)Nc1sc(NN=Cc2ccccc2F)nc1-c1cccs1 | · | -63 | · | · | · | ·
Cc1ccc(S(=O)(=O)NN=C2CCN(Cc3ccccc3)CC2)cc1 | 0 | 0 | 6 | 9 | 2 | -6
Cc1ccc(NC2=C/C(=N\S(=O)(=O)c3cccs3)c3ccccc3C2=O)c(C)c1 | 92* | 65* | 116* | 76* | 3 | 81*
Cc1nc2ccccc2c2nc3ccccc3n12 | 0 | -7 | -273 | 1 | -4 | 10
Cc1ccc(CN=c2c([N+](=O)[O-])nn(-c3ccc(Cl)cc3)n2O)cc1 | -9 | 2 | 36 | 12 | -1 | 2
COc1cccc(C(C)=NNC(=O)Cc2c(C)[nH][nH]c2=O)c1 | · | 2 | · | · | · | ·
CCOC(=O)c1c2ccccc2[n+]([O-])n1[C@@H](C)C(N)=O | -11 | 32* | 10 | 1 | 1 | 11
CN(C)c1ccc(C=NNc2ccccn2)c(Cl)c1 | · | · | -474 | · | -4 | ·
Cc1cc(=O)c2c(o1)C(=O)c1occc1C2=O | · | · | 75* | · | 2 | ·
CC(C)C(=O)Nc1ccc(-c2nc3cccnc3o2)cc1 | -17 | -413 | -320 | -7 | -4 | -4
Cc1ccc(S(=O)(=O)NC2=C(N3CCN(Cc4ccccc4)CC3)C(=O)c3ccccc3C2=O)cc1 | -6 | 6 | 39* | 5 | -11 | -2
SMILES | SENP8 block-1 | UCH37 inh | SENP8 block-2 | SENP6 inh | SENP1 FRET inh | SENP7 inh
O=C(COc1ccccc1F)N/N=C1\CCCc2ccccc21 | 37 | · | 12 | 57* | 3 | 39
CCOc1ccc(C=NNC(=O)CNC(=O)c2ccc(S(=O)(=O)N3CCOCC3)cc2)cc1 | · | 5 | · | · | · | ·
C=CCn1c(C)cc(C2=NNC(=Nc3ccc(C)cc3)SC2)c1C | -1 | 29* | -26 | -18 | -4 | 11
CCOC(=O)NN=Cc1cccnc1 | · | 0 | · | · | · | ·
O=c1c2c([nH]n1-c1ccccc1)CCSC2 | -5 | 14 | 46* | 9 | 1 | -2
CC(=NNC(=O)c1ccccn1)c1ccc(O)cc1 | · | 5 | · | · | · | ·
